Experimental data as given in PMC12236005 (Journal of Nanobiotechnology, 2025).

Columns and labels:
H9c2 cells [1] = experiment: Apoptosis by flow cytometry, Annexin V-PI staining; type: cell-based; settings: H9c2 + H2O2, 24 h treatment, n = 3
H2O2-treated H9c2 cells = experiment: Mitochondria-related cell injury probes; type: cell-based; settings: 6 h treatment, n = 5; for mitochondrial membrane potential: JC-10 probe
Procedure, shortened: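 H9c2 cells were seeded and grown 24 h, then treated for 6 h and stained with JC-10. Fluorescence images were taken, and membrane potential was expressed as the ratio of red to green fluorescence intensity. n = 5.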

H9c2 cells [2] = experiment: Cell protection under H2O2, CCK-8; type: cell-based; settings: 10 µM equivalent of PBA or/and ISN, 500 µM H2O2, 24 h, n = 5
Procedure, shortened: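 H9c2 cells (high-glucose DMEM, 10% FBS) seeded at 5 × 10^3/well and grown 24 h. Medium then replaced with treatments at 10 µM PBA and/or ISN equivalent, followed by 500 µM H2O2, with PBS as control. After 24 h, cells were given fresh medium containing 10% CCK-8 for 4 h. Supernatant absorbance was read at 450 nm to calculate viability.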

H2O2 treated H9c2 cells [3] = experiment: Intracellular ONOO-/RNS, O58 probe; type: cell-based; settings: 4 h treatment, n = 5
Procedure, shortened: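 H9c2 cells (high-glucose DMEM, 10% FBS) were seeded and grown 24 h, then treated 4 h. Cells were stained with BBoxiProbe O58 for ONOO−, imaged by fluorescence microscopy, and mean fluorescence intensity was quantified. n = 5.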

H2O2 treated H9c2 cells [4] = experiment: Intracellular ROS, DHE probe; type: cell-based; settings: DHE staining, 4 h treatment, n = 5
Procedure, shortened: (§1)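 H9c2 cells cultured 24 h, then exposed to test compound for 4 h. Stained with a fluorescent probe: DHE for ROS, O38 for NO. Fluorescence microscopy, with mean fluorescence intensity taken per image. n = 5.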

H2O2 treated H9c2 cells [5] = experiment: Intracellular NO, O38 probe; type: cell-based; settings: 4 h treatment, n = 5
Procedure, shortened: as §1

HUVECs [6] = experiment: HUVEC migration; type: cell-based, human; settings: H2O2 treated; scratch assay 24 h and Transwell assay 8 h; n = 5
Procedure, shortened: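 Two formats. Scratch: HUVECs pre-stained with green fluorescent dye and grown to a confluent monolayer. Gap scratched with a pipette tip, then fresh medium with test compound added. Fluorescence images at 0 and 24 h give the percentage of wound area healed. Transwell: 8.0-µm pores, 8 × 10^4 cells in serum-free medium above, 10% FBS medium with test compound below, 8 h. Migrated cells stained with 0.1% crystal violet and counted in five random fields. n = 5.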

HUVECs [7] = experiment: Western blotting of VEGF, p-eNOS, eNOS; type: cell-based, human; settings: H2O2 treated HUVECs, immunoblot; n = 3
Procedure, shortened: (§2)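 Lysates from HUVECs or H9c2 cells were protein-quantified by BCA. Equal amounts were run on SDS-PAGE and transferred to PVDF. Membranes were blocked with 5% non-fat milk and probed with primary and secondary antibodies. Bands were detected by ECL chemiluminescence and quantified by densitometry. n = 3.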

MI mice = type: in vivo, C57BL/6 mice
[8] = In vivo distribution of Cy5.5-labeled PDCs; parameters: species or system mice
Procedure, shortened: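 Male C57BL/6 mice (10-week-old), sham or MI, received Cy5.5-labelled PDCs by tail-vein injection. A scrambled-peptide (non-targeting) conjugate served as control, and dye-labelled conjugates were normalised to equal fluorescence by UV-Vis. At 2 h and 6 h mice were euthanised. Hearts, lungs, livers, spleens and kidneys were imaged ex vivo and average radiance quantified.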

ABTS assay = settings: test kit; n = 3
H9c2 cells [9] = experiment: Mitochondria TEM and cellular ATP; type: cell-based
HUVECs [10] = experiment: HUVEC survival under oxidative stress; type: cell-based, human; settings: H2O2, calcein-AM/PI staining and CCK-8 assay; n = 5
Procedure, shortened: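 CCK-8: 5 × 10^3 cells/well plated 24 h, then medium with test compound (10 µM equivalent of PBA and/or ISN) and 500 µM H2O2 (PBS control). After 24 h, 10% CCK-8 for 4 h, absorbance at 450 nm. Live/dead: 1 × 10^5 cells/well plated 24 h, treated 24 h, calcein AM/PI stain 30 min, fluorescence imaging, dead/live ratio quantified. n = 5.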

DPPH assay = settings: PDCs 0-200 µM, DPPH 500 µM, 30 min in darkness, absorbance 517 nm; n = 3
Procedure, shortened: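 DPPH solution (500 µM before mixing) was combined with PDC solutions at 0, 5, 10, 25, 50, 100 and 200 µM and kept 30 min in darkness. Absorbance was read at 517 nm and scavenged DPPH calculated. Mean ± SEM, n = 3.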

H9c2 cells [11] = experiment: Western blotting of oxidative stress, inflammation and apoptosis proteins; type: cell-based; settings: H2O2 treated H9c2 cells, n = 3
Procedure, shortened: as §2

HUVECs [12] = experiment: HUVEC tube formation assay; type: cell-based, human; settings: H2O2-treated HUVECs on Matrigel, 6 h; n = 5
Procedure, shortened: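 HUVECs (2.5 × 10^4 per well) seeded on Matrigel-coated wells with test compound and incubated 6 h. Bright-field images from five random fields scored for tube length, branching length and junction number. n = 5.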

[13] = DLS and TEM of self-assembled nanoaggregates; type: physicochemical; settings: self-assembly in aqueous solution; TEM images and DLS
HUVECs [14] = experiment: Intracellular ROS, NO and RNS probes in HUVECs; type: cell-based, human; settings: H2O2 treated HUVECs, O38 probe; n = 5
Procedure, shortened: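 HUVECs (endothelial cell medium, 5% FBS plus growth supplements) were seeded and grown 24 h, then treated 4 h. Cells were stained with BBoxiProbe O38 for NO, imaged by fluorescence microscopy, and mean fluorescence intensity was quantified. Mean ± SEM, n = 5.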

cells = experiment: NO release from culture medium of cells, Griess assay; type: cell-based; settings: PDCs 10 µM
Procedure, shortened: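 PDCs (10 µM) were incubated with cells pretreated with PBS or H2O2 for 24 h. NO in the culture medium was measured by Griess assay at 0 h and 24 h.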

[15] = immunofluorescence, 28 days after MI, n = 4

CSTSMLKAC [CTP-PBA]
apoptosis percentage (H9c2 cells [1]): 20.3% | mitochondrial membrane potential (H2O2-treated H9c2 cells): limited effects | viability of H9c2 challenged with H2O2 (H9c2 cells [2]): only partially restored the viability of H9c2 | intracellular concentration of peroxynitrite (ONOO-) / RNS (H2O2 treated H9c2 cells [3]): downregulation of RNS inside cells

O=[N+]([O-])O[C@@H]1CO[C@H]2[C@@H]1OC[C@@H]2O [ISN, isosorbide mononitrate, reference compound]
apoptosis percentage (H9c2 cells [1]): 32.2% | intracellular ROS level (H2O2 treated H9c2 cells [4]): did not change the level of ROS inside cells | intracellular level of NO (H2O2 treated H9c2 cells [5]): significantly increased the intracellular level of NO | mitochondrial membrane potential (H2O2-treated H9c2 cells): negligible influence on the restoration of mitochondrial membrane potential | migration of HUVECs (HUVECs [6]): barely promoted the H2O2-inhibited migration of HUVECs | expression of VEGF and p-eNOS/eNOS ratio (HUVECs [7]): nor did it reverse the downregulated expression of angiogenesis-related proteins | ROS in heart tissue (MI mice; DHE staining, day 1 after MI, i.v. 200 µg/kg equivalent of ISN, n = 4): little effects on tissue abundance of ROS | RNS in heart tissue (MI mice; O56 staining, day 1 after MI, i.v. 200 µg/kg equivalent of ISN, n = 4): promoted vast generation of RNS | angiogenesis in the border zone of infarct region (CD31+ capillaries, α-SMA+ arterioles) (MI mice; [15]): didn’t have any effects of neovascularization | viability of H9c2 challenged with H2O2 (H9c2 cells [2]): increased the loss of myocytes | intracellular concentration of peroxynitrite (ONOO-) / RNS (H2O2 treated H9c2 cells [3]): dramatically elevated the intracellular concentration of peroxynitrite

OCc1ccc(O)cc1 [4-HBA, 4-hydroxybenzyl alcohol]
intracellular ROS level (H2O2 treated H9c2 cells [4]): mitigate intracellular ROS in a concentration-dependent manner

CSTSMLKAC [Cy5.5-CTP-PBA-ISN]
fluorescent signal of infarcted hearts ([8]; MI mice, 2 h after injection via tail veins, ex vivo imaging): bright fluorescent signal

CSTSMLKAC [CTP-PBA-ISN]
ROS clearance, ABTS assay (ABTS assay): dose-dependent manner | ATP content (H9c2 cells [9]; H9c2 under H2O2, ATP assay kit, n = 3): increased ATP content | structure of mitochondria (H9c2 cells [9]; H9c2 under H2O2, TEM): preserved the normal structure of mitochondria | apoptosis percentage (H9c2 cells [1]): 15.6% | bio-viability and apoptosis of HUVECs under oxidative stress (HUVECs [10]): most effective in maintaining bio-viability and inhibiting apoptosis | free radical clearance, DPPH assay (DPPH assay): dose-dependent manner | intracellular level of NO (H2O2 treated H9c2 cells [5]): significantly increased the intracellular level of NO | accumulation in other organs ([8]; sham and MI animals, extended time after injections, n = 3): accumulated in the kidneys, livers, and lungs | cytoplasmic calcium level (H2O2-treated H9c2 cells; Fluo-4 AM staining): reversed the abnormal elevation of cytoplasmic calcium level | mitochondrial membrane potential (H2O2-treated H9c2 cells): potently restored the cross-membrane potential of mitochondria | mitochondrial ROS (H2O2-treated H9c2 cells; MitoSOX staining): most effective in blocking the H2O2-induced overproduction of ROS in mitochondria | migration of HUVECs (HUVECs [6]): migration to the level similar to those of H2O2-untreated control | TNF-α and IL-6 protein expression (H9c2 cells [11]; immunoblot): capably reversed such elevation | intracellular expression of Nrf2, HO-1 and NQO-1 (H9c2 cells [11]; immunoblot): downregulated intracellular expression of Nrf2, HO-1 and NQO-1 | expression of BAX, Caspase3 and Bcl-2 (H9c2 cells [11]; western blotting): most effective in downregulation of apoptosis proteins (BAX, Caspase3) and upregulation of anti-apoptosis protein (Bcl-2) | tube formation (pseudopod length, number of junction, degree of branch) (HUVECs [12]): facilitated recovery in pseudopod length, number of junction and degree of branch | expression of VEGF and p-eNOS/eNOS ratio (HUVECs [7]): remarkably upregulated | diameter of spherical nanoaggregates [13]: 47 ± 4 nm | intracellular NO delivery (HUVECs [14]): maximizing intracellular NO delivery | fibrotic area and infarct wall thickness (MI mice; Masson's trichrome, 28 days after MI, n = 4): reduced fibrotic area and increased infarct wall thickness | ultrastructure of myocardial mitochondria (MI mice; TEM of tissue slices, 3 days after MI): ameliorated myocardial fiber rupture, mitochondrial damage and increased mitochondrial numbers | apoptosis cardiomyocytes in infarcted myocardial tissue (MI mice; TUNEL staining, 3 days after MI, n = 4): lowest number of apoptosis cardiomyocytes | cross-sectional area of cardiomyocytes (MI mice; WGA staining, 28 days after MI, n = 5): smaller cross-sectional area of cardiomyocytes | OS proteins (NRF2, HO-1, NQO-1) and pro-inflammation cytokines (TNF-α, IL-6) in the heart (MI mice; Western blot, 1 day after MI, n = 3): significant decrease | protein expressions of CS, IDH2 and OGDH in heart tissues (MI mice; immunoblot, 3 days after MI, n = 3): facilitated recovery of these downregulated mitochondria related rate-limiting enzymes | angiogenesis in the border zone of infarct region (CD31+ capillaries, α-SMA+ arterioles) (MI mice; [15]): greatly promoted | macrophage phenotype (CD86 / CD206) (MI mice; [15]): established a M2-dominant macroenvironment | infarct area (MI mice; n = 3): greatly reduced | viability of H9c2 challenged with H2O2 (H9c2 cells [2]): potent preservation of cell survival | intracellular concentration of peroxynitrite (ONOO-) / RNS (H2O2 treated H9c2 cells [3]): did not increase the intracellular concentration of RNS | NO concentration in culture medium (cells; cells treated with H2O2, 24 h): significantly increased NO concentration | NO release in culture medium (cells; cells without H2O2 treatment, 24 h): moderated NO release
